According to ChEMBL document CHEMBL3227971, “Synthesis and antibacterial activity of 2-oxocephalosporins” (1979):
Converted amounts (≈) assume the structure as drawn.

Tests used:
Assay type in all cases: functional
Klebsiella pneumoniae [1] = experiment: Antimicrobial activity against Klebsiella pneumoniae 15130 by two fold serial dilution technique
Method in brief: (§1)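 MIC determined by twofold serial broth dilution in nutrient broth, reported in μg/mL.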

Morganella morganii = experiment: Antimicrobial activity against Proteus morganii 15153 by two fold serial dilution technique; method in brief: as §1
Proteus mirabilis [2] = experiment: Antimicrobial activity against Proteus mirabilis 9716 by two fold serial dilution technique; method in brief: as §1
Pseudomonas aeruginosa = experiment: Antimicrobial activity against Pseudomonas aeruginosa 9843 by two fold serial dilution technique; method in brief: as §1
Enterococcus faecalis = experiment: Antimicrobial activity against Streptococcus faecalis 20688 by two fold serial dilution technique; method in brief: as §1
Providencia rettgeri = experiment: Antimicrobial activity against Providencia rettgeri 21205 by two fold serial dilution technique; method in brief: as §1
Staphylococcus aureus [3] = experiment: Antimicrobial activity against Staphylococcus aureus 9537 by two fold serial dilution technique; method in brief: as §1
Escherichia coli [4] = experiment: Antimicrobial activity against Escherichia coli 20341 by two fold serial dilution technique; method in brief: as §1
Staphylococcus aureus [5] = experiment: Antimicrobial activity against methicillin-resistant Staphylococcus aureus 15097 by two fold serial dilution technique
Method in brief: (§2)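 MIC determined by twofold serial dilution in nutrient broth; values reported in μg/mL.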

Streptococcus pneumoniae = experiment: Antimicrobial activity against Streptococcus pneumoniae 1985 by two fold serial dilution technique; method in brief: as §1
Enterobacter cloacae [6] = experiment: Antimicrobial activity against Enterobacter cloacae 9659 by two fold serial dilution technique; method in brief: as §1
Proteus mirabilis [7] = experiment: Antimicrobial activity against Proteus mirabilis 9900 by two fold serial dilution technique; method in brief: as §1
Enterobacter cloacae [8] = experiment: Antimicrobial activity against Enterobacter cloacae 9656 by two fold serial dilution technique; method in brief: as §1
Staphylococcus aureus [9] = experiment: Antimicrobial activity against penicillin-resistant Staphylococcus aureus 9606 by two fold serial dilution technique; method in brief: as §2
Escherichia coli [10] = experiment: Antimicrobial activity against Escherichia coli 15119 by two fold serial dilution technique; method in brief: as §1
Staphylococcus aureus [11] = experiment: Antimicrobial activity against Staphylococcus aureus 9537 by two fold serial dilution technique in presence of 50% serum
Serratia marcescens = experiment: Antimicrobial activity against Serratia marcescens 20019 by two fold serial dilution technique; method in brief: as §1
Klebsiella pneumoniae [12] = experiment: Antimicrobial activity against Klebsiella pneumoniae 20468 by two fold serial dilution technique; method in brief: as §1
Streptococcus pyogenes = experiment: Antimicrobial activity against Streptococcus pyogenes 9604 by two fold serial dilution technique; method in brief: as §1

Row | SMILES | MIC (Klebsiella pneumoniae [1]) | MIC (Morganella morganii) | MIC (Proteus mirabilis [2]) | MIC (Pseudomonas aeruginosa) | MIC (Enterococcus faecalis) | MIC (Providencia rettgeri) | MIC (Staphylococcus aureus [3]) | MIC (Escherichia coli [4]) | MIC (Staphylococcus aureus [5]) | MIC (Streptococcus pneumoniae) | MIC (Enterobacter cloacae [6]) | MIC (Proteus mirabilis [7]) | MIC (Enterobacter cloacae [8]) | MIC (Staphylococcus aureus [9]) | MIC (Escherichia coli [10]) | MIC (Staphylococcus aureus [11]) | MIC (Serratia marcescens) | MIC (Klebsiella pneumoniae [12]) | MIC (Streptococcus pyogenes)
1 | CC1=C(C(=O)O)N2C(=O)[C@@H](NC(=O)COc3ccccc3)[C@H]2SC1=O | > 125 µg/mL | > 125 µg/mL | 125 µg/mL (≈ 345 µM) | > 125 µg/mL | 63 µg/mL (≈ 174 µM) | > 125 µg/mL | 8 µg/mL (≈ 22.1 µM) | > 125 µg/mL | > 125 µg/mL | 32 µg/mL (≈ 88.3 µM) | > 125 µg/mL | 125 µg/mL (≈ 345 µM) | > 125 µg/mL | 125 µg/mL (≈ 345 µM) | > 125 µg/mL | > 63 µg/mL | > 125 µg/mL | > 125 µg/mL | 32 µg/mL (≈ 88.3 µM)
2 | CC(=O)OCC1=C(C(=O)O)N2C(=O)[C@@H](NC(=O)Cc3cccs3)[C@H]2SC1=O | > 125 µg/mL | > 125 µg/mL | 63 µg/mL (≈ 153 µM) | > 125 µg/mL | 125 µg/mL (≈ 305 µM) | > 125 µg/mL | 4 µg/mL (≈ 9.75 µM) | > 125 µg/mL | > 125 µg/mL | 1 µg/mL (≈ 2.44 µM) | > 125 µg/mL | 32 µg/mL (≈ 78 µM) | > 125 µg/mL | 16 µg/mL (≈ 39 µM) | > 125 µg/mL | 63 µg/mL | > 125 µg/mL | > 125 µg/mL | 1 µg/mL (≈ 2.44 µM)
3 | CC1=C(C(=O)O)N2C(=O)[C@@H](N)[C@H]2SC1=O.Cc1ccc(S(=O)(=O)O)cc1 | > 125 µg/mL | > 125 µg/mL | 125 µg/mL | > 125 µg/mL | 32 µg/mL | 125 µg/mL | 32 µg/mL | > 125 µg/mL | 125 µg/mL | 63 µg/mL | > 125 µg/mL | > 125 µg/mL | > 125 µg/mL | > 125 µg/mL | > 125 µg/mL | > 63 µg/mL | > 125 µg/mL | > 125 µg/mL | 125 µg/mL
4 | CC1=C(C(=O)O)N2C(=O)[C@@H](NC(=O)Cc3cccs3)[C@H]2SC1=O | > 125 µg/mL | > 125 µg/mL | 63 µg/mL (≈ 179 µM) | > 125 µg/mL | 63 µg/mL (≈ 179 µM) | > 125 µg/mL | 8 µg/mL (≈ 22.7 µM) | > 125 µg/mL | > 125 µg/mL | 63 µg/mL (≈ 179 µM) | > 125 µg/mL | 63 µg/mL (≈ 179 µM) | > 125 µg/mL | > 125 µg/mL | > 125 µg/mL | > 63 µg/mL | > 125 µg/mL | > 125 µg/mL | 125 µg/mL (≈ 355 µM)
5 | CC(=O)OCC1=C(C(=O)O)N2C(=O)[C@@H](NC(=O)Cc3cccs3)[C@H]2SC1 [CEPHALOTHIN] | 16 µg/mL (≈ 40.4 µM) | > 125 µg/mL | 2 µg/mL (≈ 5.04 µM) | > 125 µg/mL | 32 µg/mL (≈ 80.7 µM) | 63 µg/mL (≈ 159 µM) | 0.13 µg/mL (≈ 0.328 µM) | 16 µg/mL (≈ 40.4 µM) | 32 µg/mL (≈ 80.7 µM) | 0.06 µg/mL (≈ 0.151 µM) | > 125 µg/mL | 1 µg/mL (≈ 2.52 µM) | > 125 µg/mL | 0.5 µg/mL (≈ 1.26 µM) | 16 µg/mL (≈ 40.4 µM) | 8 µg/mL | > 125 µg/mL | > 125 µg/mL | 0.13 µg/mL (≈ 0.328 µM)
